Diaph act CS = activates diaphorase or chemically reduces, flagging diaphorase assay artifacts | activation factor at 20 µM | 190,000 compounds, 0.005% hits | AID 1229 | Diaphorase/resazurin coupled assay, resorufin fluorescence, 16 min; active compounds read high; 1 = vehicle wells, 0 = NADH-free wells;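 active = diaphorase activity raised at least twofold by the compound at 20 µM; inactive = activation factor below 2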
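Assay system: Purified diaphorase enzyme from Clostridium kluyveri | Amount: Enzyme 0.07 U/mL final | Dosing: Compound 20 µM once, DMSO 1% | Timing: 16 min reaction at room temperature | Detection: Fluorescence, excitation 544 nm and emission 590 nm | Evaluation: Higher resorufin formation from activation or reduction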
PMI act hi M6P = PMI (human) activation, high substrate; coupled PMI enzyme assay, resazurin fluorescence, 20 min; active compounds read high; 1 = untreated enzyme, 0 = substrate-free blank; activation factor at 20 µM; 190,000 compounds, 0.34% hits;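 active = activation factor of 2 or more at 20 µM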
Target sequence (P34949 whole entry, looked up): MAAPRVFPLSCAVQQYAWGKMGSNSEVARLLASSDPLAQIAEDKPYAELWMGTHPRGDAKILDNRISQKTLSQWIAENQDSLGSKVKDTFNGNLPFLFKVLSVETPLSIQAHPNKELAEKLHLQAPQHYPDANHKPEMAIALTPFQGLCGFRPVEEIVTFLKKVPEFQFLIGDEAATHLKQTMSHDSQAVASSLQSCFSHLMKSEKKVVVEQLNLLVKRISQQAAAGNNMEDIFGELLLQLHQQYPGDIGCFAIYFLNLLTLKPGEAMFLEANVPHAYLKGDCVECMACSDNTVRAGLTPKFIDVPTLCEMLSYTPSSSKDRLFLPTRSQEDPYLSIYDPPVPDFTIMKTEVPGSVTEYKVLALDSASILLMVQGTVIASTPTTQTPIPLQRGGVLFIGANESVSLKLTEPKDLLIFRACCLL
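Test system: human phosphomannose isomerase with PGI, G6PDH, diaphorase coupling enzymes; Amount: PMI at 15 ng/mL final; Reagent: Mannose-6-phosphate 1.0 mM (near-saturating) plus 0.22 mM NADP+; Timing: 20 min, room temperature; Technique: resorufin fluorescence at Ex 544/Em 590 nm; Dosing: 20 µM single dose.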
Lmaj promast = inhibitors of Leishmania major promastigote growth; 200,000 compounds, 9% hits; inhibition, % at 10 µM; AID 1063; Leishmania major promastigotes, resazurin fluorescence viability; in the data active = inhibition above about 50%;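 note: promastigotes grown with compound for 44 hours at 28 °C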
WT yeast gro inh = growth inhibition of WT yeast, mitochondrial fusion screen; mitochondrial fusion phenotypic screen, WT strain; inhibition, % at 10 µM; 190,000 compounds, 2.1% hits; AID 1362; in the data active = inhibition above about 58%; tested in S. cerevisiae
PMI act = phosphomannose isomerase (human) activation; P34949; purified human PMI, coupled resazurin fluorescence, 20 min; active compounds read high; 1 = vehicle control, 0 substrate-free wells; activation factor at 20 µM; 190,000 compounds, 0.005% hits; AID 1214;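 active = activation factor of 2 or more at 20 µM, relative to plate controls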
Large screens that a line does not name were inactive. Rows were chosen to be rich in hits. Some 10% of all compounds tested hit in one or more screens of this group.

COc1cccc(C(=O)N2CCN(S(C)(=O)=O)CC2)c1	none
CCOc1ccc(-n2c(C)cc(/C=C3/C(=N)N4C(=NC3=O)SN=C4S(C)(=O)=O)c2C)cc1	PMI act hi M6P 2.1
O=C(Nc1ccccc1)Nc1c(F)cccc1F	none
Nc1ccc(-c2nc3ccc(N)cc3[nH]2)cc1	none
CCCCOc1ccc(NC(=S)Nc2cc(C)nc(SCCCC)n2)cc1	none
COc1ccc(/C=C/C(=O)c2ccc(NC(=O)c3cccs3)cc2)cc1OC	Lmaj promast 98.2
O=C(Nc1nc(-c2ccccn2)cs1)c1cc2ccccc2o1	Lmaj promast 100
Cc1nc(NCCc2ccccc2)c2oc3ccccc3c2n1	Lmaj promast 90
NCCCCc1cn(CC(=O)N2CCNCC2)nn1	none
COc1ccccc1C(=O)Oc1ccc(C(C)C)cc1	none
CCN(CC)CCCN(C(=O)Cn1nnc(-c2ccc(OC)c(OC)c2)n1)C(C(=O)NC(C)(C)C)c1ccc(F)cc1 (centres undefined)	none
CCOC(=O)c1cc2c(ccn2-c2ccc(F)cc2)n1CC(=O)NC(C)(C)C	none
CCc1ccc(/C=C(\Cl)c2nc3cc(Cl)ccc3c(=O)[nH]2)cc1	none
CC(=O)Nc1ccc(OC(=O)C(CCS(C)(=O)=O)N2C(=O)c3ccccc3C2=O)cc1 (centres undefined)	Lmaj promast 91
CNC(=S)N1CCN(C(=O)c2ccco2)CC1	Lmaj promast 75
O=C(c1ccc(Br)s1)N1CCN(C/C=C/c2ccccc2)CC1	none
Cc1ccc(Nc2nc(NCC3CCCO3)nc(N)c2[N+](=O)[O-])cc1C (centres undefined)	none
CC1=C(C(=O)Nc2ccccc2)C(c2cccnc2)n2nc(-c3cccnc3)nc2N1 (centres undefined)	none (no result: WT yeast gro inh)
CCCCC(=O)Nc1sc2c(c1C(=O)OCC)CCC(C=O)=C2Cl	Lmaj promast 99
Cc1ccc(NC(=O)C2CCN(S(=O)(=O)c3ccc(F)cc3)CC2)cc1	Lmaj promast 99
COc1cccc(/C=N/NC(=O)c2c(-c3ccccc3)noc2C)c1O	Lmaj promast 95
CCn1nc(C)c(NC(=O)c2cnn3c(C(F)F)cc(-c4ccccc4)nc23)c1C	none
O=C(Cn1c(/C=C/c2ccccc2)nc2ccccc21)Nc1ccc(F)cc1	Lmaj promast 63, WT yeast gro inh 68
CCOc1ccccc1-n1c(=O)c2ccccc2c2ccccc2c1=O	Lmaj promast 76.8
Cc1cc(C(=O)COC(=O)c2ccc(CO)cc2)c(C)n1CC1COc2ccccc2O1 (centres undefined)	Lmaj promast 55
OCCN1CCN(CCCN2c3ccccc3Sc3ccc(Cl)cc32)CC1	Lmaj promast 96, WT yeast gro inh 96
N#Cc1ccc(C(=O)N/N=C/c2cn(CC(=O)O)c3ccccc23)c(F)c1	Lmaj promast 57.8
CC(=O)Nc1cc(Cl)ccc1OS(=O)(=O)c1ccc(C)cc1	none
O=c1[nH][nH]c(-c2ccccc2)c1C=Nc1ccccc1	WT yeast gro inh 80
O=C(O)c1ccc(/C=N/Nc2cccc(C(F)(F)F)c2)cc1	none
Cc1ccc(C(=O)NNC(=O)C2CCCN(c3ncccn3)C2)cc1 (centres undefined)	none
Cc1nc(-c2ccccc2)cc(=O)[nH]1	none
COc1ccc(-c2[nH]ncc2CN2CCC(C(=O)N3CCOCC3)CC2)c(F)c1	none
Cc1ccc(C(=O)N[C@@H](C)CN2C3=NC[C@H](C(C)C)N3C[C@H]2Cc2ccc(O)cc2)cc1Br	none
CCCCC12CN3CC(C)(CN(C1)C31C(=O)N(C)c3ccc(C)cc31)C2=O (centres undefined)	none
COCC1CCCN(C(=O)c2ccc(OC3CCN(Cc4ccccn4)CC3)cc2)C1 (centres undefined)	none
COc1ccc2[nH]c(C)c(C(=O)CN3CCN(C/C=C/c4ccccc4)CC3)c2c1	Lmaj promast 62
CCc1nnc(NC(=O)c2nc3nc(C)cc(C)n3n2)s1	none
CC(=O)N(Cc1c(C)nn(-c2ccccc2)c1Cl)c1ccc(Cl)cc1	none
CCOCCCNC(=S)NCCCNc1nc2c(C)cc(C)cc2cc1C#N	PMI act hi M6P 2.1
OCCOc1cccc(CN2CCC(CO)(CCOc3ccccc3)CC2)c1	none
O=C(CN1C(=O)CCC1=O)Nc1cccc(NC(=O)CN2C(=O)CCC2=O)c1	none
O=C(NC1CCCCCC1)c1cc(-c2ccccn2)nc2ccccc12	none
Cc1ccccc1C(=O)NC1CC2CCC(C1)N2Cc1ccccc1 (centres undefined)	Lmaj promast 86
Cc1ccc2c(CC(=O)NNC(=O)c3ccccc3)coc2c1	Lmaj promast 54.9
O=C(Nc1ccccc1)C1=C(O)CC(c2ccc(Cl)cc2)N2CCN=C12 (centres undefined)	Lmaj promast 91.6
CCOC(=O)c1c(C)[nH]c(C)c1C(=O)COC(=O)c1ccc(O)cc1	none
C/C=C/C(=O)OCC(=O)Nc1cc(-c2cc(C)c(C)cc2C)nn1-c1ccccc1	none
CC1CCCCN1C(=O)N[C@@H](Cc1ccccc1)C(=O)O (some centres undefined)	Lmaj promast 51
N#Cc1ccccc1OCCOCCNC1CCCC1	Lmaj promast 82.1
CN(CC(=O)Nc1ccc(N2CCOCC2)cc1)CC(=O)Nc1ccccc1C#N	none
O=C(Nc1cc(Cl)ccc1Cl)c1ccc(-c2ccccc2)cc1	Lmaj promast 51
COc1ccc(NC(=O)CN2CCN(C3c4ccccc4-c4ccccc43)CC2)c(OC)c1	none
O=S(=O)(NCCSc1ccccn1)c1ccc(Br)cc1	none
CC(C)(C)NC(=O)C(c1ccco1)N(C(=O)Cn1nnc(-c2ccc(F)cc2)n1)c1ccccc1F (centres undefined)	WT yeast gro inh 63
CC(C)(C)c1cc(NC(=O)CSc2nncs2)n(-c2ccccc2)n1	Lmaj promast 55
Cc1c(C(=O)NCc2ccccc2)c(-c2ccccc2)nn1-c1ccccc1	Lmaj promast 85.6
O=C(N=Nc1c(O)[nH]c2ccccc12)c1ccccc1NS(=O)(=O)c1cccs1	Lmaj promast 68
CC(=O)N(CCCN(C)C)CCC(C)CCC=C(C)C (centres undefined)	Lmaj promast 100
CCCN(CCC)S(=O)(=O)c1ccc(NC(=O)COc2ccccc2)cc1	Lmaj promast 98

Bioassay records as filed in PubChem.
